In series [1] the test system is tamoxifen-resistant MCF7 cells (TAMR). The settings on record: higher potency/efficacy than enzalutamide; cited from earlier work.
Series [2] concerns MDA-MB-453 cells (ER−/AR+). The settings on record: higher potency/efficacy than enzalutamide; cited from earlier work.
Series [3] concerns women with locally advanced or metastatic TNBC or ER+ breast cancer. As to the kind of experiment: Phase 1 safety and tolerability: treatment-emergent adverse events and DLT. Format: in vivo, human.
In series [4] the test system is MCF7 (ER+/low AR expression). The settings on record: higher potency/efficacy than enzalutamide; cited from earlier work.
The subject of series [5] is unresectable locally advanced or metastatic breast cancer. The series can be described thus: Efficacy: clinical benefit rate and tumor response. Format: in vivo, human. The essentials: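 Women with triple-negative or postmenopausal ER+/HER2− unresectable locally advanced or metastatic disease took oral 150-mg tablets once daily in continuous 28-day cycles, in de-escalating cohorts. Imaging used bone scan, CT and/or MRI matching the baseline modality, every 2 months in year one and every 3 months thereafter. Clinical benefit was stable disease, partial or complete response (RECIST 1.1), scored at 16 weeks for TNBC and 24 weeks for ER+.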

Series [6] has as its system H16N2 (AR-/PR-/low ER expression). The settings on record: higher potency/efficacy than enzalutamide; cited from earlier work.
The subject of series [7] is CYP17 lyase versus CYP17 17-α hydroxylase. The settings on record: cited from earlier work.
Series [8] can be described thus: Pharmacokinetics after a single dose of seviteronel. It is filed as in vivo, human. The procedure, abridged:
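Women took a single oral dose as 150-mg tablets. Blood was drawn before dosing and at 0.5, 1, 2, 4, 6, 8 and 24 h afterward. Plasma drug was measured by LC-MS/MS, with a lower limit of quantification of 20 ng/mL (0.05 uM). Parameters were derived by noncompartmental analysis.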

The subject of series [9] is women with locally advanced or metastatic TNBC or ER+ breast cancer. The series can be described thus: Treatment duration, discontinuations and dose modifications. The settings on record: all dose cohorts; Twenty-one percent. Format: in vivo, human. The procedure, abridged:
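Dosing was oral, once daily, in continuous 28-day cycles. Drug was stopped for loss of clinical benefit, an adverse event precluding further participation, or withdrawal of consent. Toxicity was graded by NCI CTCAE v4.03. Evaluations were every two weeks in Cycle 1, then monthly through the end-of-treatment visit.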

In series [10] the test system is tamoxifen-resistant MCF7 xenograft. The settings on record: tamoxifen-resistant MCF7 mouse xenograft, compared to enzalutamide; cited from earlier work.
Series [11] has as its system AR, wild-type and mutated forms (e.g., F876L and T877A). The settings on record: cited from earlier work.
The test system of series [12] is metastatic breast cancer. The settings on record: cited from earlier work.
The subject of series [13] is estradiol. The settings on record: cited from earlier work.
Setting [14] is: randomized phase 2, metastatic ER+ breast cancer, N = 297.
[15] abbreviates: phase 2 TBCRC011, AR+ (ER−/PR−) metastatic breast cancer, N = 26.
The mark [16] stands for this setting: MDV3100-11, AR+ TNBC, N = 118, intent to treat AR > 0%, ref (12).

Read-outs that look alike come from different tables or passages of the source.

Consider `CC(C)[C@](O)(c1ccc2cc(OC(F)F)c(OC(F)F)cc2c1)c1c[nH]nn1` [Seviteronel], for which, in series [1], the “Growth of tamoxifen-resistant MCF7 cells” value is “inhibited”. The DHT-stimulated growth result in [2] is “inhibited”. Also, in series [3] (all considered unrelated to study drug (disease progression n=2, hepatic failure n=1, ischemic stroke n=1)), the Deaths reported turned out to be 4. In [3] (female, human, in vivo), the “Fatigue, AE incidence” value stood at 37%; the “Nausea, AE incidence” value was determined as 42%; the “Subjects with SAE Gr 3 or greater” value turned out to be 12 subjects; the “Tremor, AE incidence” value amounted to 42%. Moreover, the “Vomiting, AE incidence” value in series [3] (female, human, in vivo) is given as 37%. Moreover, the “Recommended phase 2 dose (RP2D) in women” value in [3] (female, human, in vivo, po) is listed as 450 mg QD. In addition, in [3] (in vivo), the Hepatic transaminase elevation entry is “not associated with hepatic transaminase elevation”; the Hypokalemia result was “not seen”; the “Serious adverse events (SAE) Gr 3 or greater, number of events” value is “Fifteen”. For the same compound, the Tolerability entry in [3] (in vivo, po) is “generally well tolerated”. Further, the “Estrogen-stimulated proliferation and cell growth in a soft agar assay” value in series [4] is given as “inhibited”. The “Subjects reaching at least CBR16” value in [5] (450 mg QD cohort (RP2D), 2 TNBC CBR16 and 2 ER+ CBR24) is recorded as 4 of 7. The “Subjects reaching CBR24 (24-week clinical benefit rate)” value in series [5] (across dose groups, 2 of 19 subjects) is recorded as 11%. Besides, the “Subjects reaching at least CBR16 (16-week clinical benefit rate)” value in series [5] (across dose groups, Five of 19 subjects) was determined as 26.3%. Besides, the Objective tumor responses result in series [5] (all dose cohorts) is given as “no objective tumor responses”. For the same compound, in series [6], the Cellular proliferation result is given as “inhibited”. Further, the “Selectivity for CYP17 lyase versus CYP17 17-α hydroxylase inhibition” value in series [7] is on record as “approximately 10 fold”. For the same compound, the half-life – broadly, the time needed for the level to fall by half in the phase considered – in [8] (female, human, plasma, oral, 750 mg, Half-life, single dose, across 450, 600, 750 mg) was in the range of 6.4 to 8.4 h. The “Dose relationship of peak and trough plasma concentrations and AUC” value in series [8] (single dose, 450-750 mg, women) is “dose-proportional relationship”. Besides, in series [8] (three dose levels combined), the “Relationship between exposure and body surface area and body mass index” value was “moderate relationship”. Also, the “Subjects with a dose reduction due to an AE” value in [9] is recorded as 4/19. Moreover, in series [10], the Survival result is “increased survival” and the Tumor growth entry is “inhibited tumor growth”. For the same compound, the AR inhibition mechanism result in series [11] is “competitive antagonism”.

On to `C[C@]12CC[C@H](O)CC1=CC[C@@H]1[C@@H]2CC[C@]2(C)C(c3cccnc3)=CC[C@@H]12` [abiraterone], for which the “24-month CBR” value in [12] (metastatic AR+ TNBC, N = 30, evaluable AR ≥ 10%) is on record as 20%; in series [12] (metastatic ER+/AR+ breast cancer, N = 32, evaluable AR ≥ 1%) it was 22%. Further, in series [12] (setting [14]), the “Median PFS” value is recorded as 3.7 months.

Regarding `CC(O)(CS(=O)(=O)c1ccc(F)cc1)C(=O)Nc1ccc(C#N)c(C(F)(F)F)c1` (stereo not shown) [bicalutamide], in series [12] (setting [15]), the “24-week CBR” value is reported as 19%, the “Median progression-free survival (PFS)” value is given as 12 weeks and the Objective responses result is listed as “no objective responses”.

For the compound `CNC(=O)c1ccc(N2C(=S)N(c3ccc(C#N)c(C(F)(F)F)c3)C(=O)C2(C)C)cc1F` [enzalutamide], the Increase in estradiol in [13] (given in combination with anastrozole) is reported as 40%. Further, the Increase in estradiol in [13] (given in combination with exemestane) is reported as 13%. In addition, in [12] (setting [16]), the “16-week CBR” value was 25%, the “24-week CBR” value is recorded as 20% and the “Median PFS” value is on record as 12.6 weeks.

As to `C=C1C[C@@H]2[C@H](CC[C@]3(C)C(=O)CC[C@@H]23)[C@@]2(C)C=CC(=O)C=C12` [exemestane], in series [12] (setting [14]), the “Median PFS” value is listed as 3.7 months.

In the case of `N#Cc1ccc(C(c2ccc(C#N)cc2)n2cncn2)cc1` [letrozole], the Decline in estradiol result in series [13] (postmenopausal women with ER+ BC, by 3 months of treatment) was “approximately 36%”.
